{
  "source": "PubChem BioAssay AID652011",
  "about": "(Sanford-Burnham Center for Chemical Genomics, 2013)",
  "note": "Values joined by “and” are separate entries in the source; they are usually repeats but may differ in a detail not shown here. Equal entries are not always repeated.",
  "data": [
    {"target": "Hypoxia-inducible factor 1-alpha (Homo sapiens) (UniProt Q16665)", "sequence (Q16665 whole entry, looked up)": "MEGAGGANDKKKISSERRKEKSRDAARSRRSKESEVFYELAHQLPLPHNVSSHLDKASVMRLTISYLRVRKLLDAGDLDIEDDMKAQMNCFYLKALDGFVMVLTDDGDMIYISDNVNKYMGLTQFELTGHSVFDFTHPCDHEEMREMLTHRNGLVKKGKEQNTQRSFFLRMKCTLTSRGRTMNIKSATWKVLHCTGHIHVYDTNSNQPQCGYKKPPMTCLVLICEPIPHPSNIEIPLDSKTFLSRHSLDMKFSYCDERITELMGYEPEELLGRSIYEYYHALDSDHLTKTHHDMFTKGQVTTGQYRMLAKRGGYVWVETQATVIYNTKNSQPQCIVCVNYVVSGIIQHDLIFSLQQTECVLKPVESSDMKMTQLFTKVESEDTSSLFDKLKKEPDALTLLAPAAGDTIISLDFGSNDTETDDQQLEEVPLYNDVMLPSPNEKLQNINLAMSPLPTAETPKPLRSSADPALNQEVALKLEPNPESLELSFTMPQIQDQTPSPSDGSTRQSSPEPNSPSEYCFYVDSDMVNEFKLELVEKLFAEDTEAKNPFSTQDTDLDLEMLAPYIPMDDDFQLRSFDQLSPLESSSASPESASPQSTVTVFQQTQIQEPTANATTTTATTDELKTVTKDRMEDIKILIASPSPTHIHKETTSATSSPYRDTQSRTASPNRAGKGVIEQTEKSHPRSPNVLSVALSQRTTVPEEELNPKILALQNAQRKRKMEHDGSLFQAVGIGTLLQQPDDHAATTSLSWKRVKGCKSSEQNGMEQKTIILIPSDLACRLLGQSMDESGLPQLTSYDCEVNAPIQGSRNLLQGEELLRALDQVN", "test": "HIF reporter inhibition across pancreatic and renal lines – cell-based, luminescence, MIAPaCa-2, 786-0, panel, SAR follow-up (AID 652011)", "settings": "MIAPaCa-2/PANC HIF reporter, luciferase luminescence, desferoxamine, overnight, HIF1a, run 2; at 99 µM (top of the series)", "method_in_brief": "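Probe or stimulus: desferoxamine stimulus / Schedule: overnight compound incubation at 37 °C, 10 min reagent / Dosing: compounds from 10 mM and 0.3125 mM stocks, 1% DMSO final / Signal: luciferase luminescence with One-Glo reagent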", "values": [
      {"smiles": "CCNC(=O)CCc1nc(-c2ccccc2Cl)no1", "inhibition": "-3.81%"},
      {"smiles": "C=CCNC(=O)CCc1nc(-c2ccc(C(C)(C)C)cc2)no1", "inhibition": "34.7%"},
      {"smiles": "CCOc1ccccc1NC(=O)CCc1nc(-c2ccc(C(C)(C)C)cc2)no1", "inhibition": "60%"},
      {"smiles": "CC(C)(C)c1ccc(-c2noc(CCC(=O)NC3CCCCC3)n2)cc1", "inhibition": "55.9%"},
      {"smiles": "CCCCc1ccc(-c2noc(CCC(=O)NCC)n2)cc1", "inhibition": "17.4%"},
      {"smiles": "CC(C)NC(=O)CCc1nc(-c2ccc(C(C)(C)C)cc2)no1", "inhibition": "26.5%"},
      {"smiles": "CCc1ccc(-c2noc(CCC(=O)NC(C)(C)C)n2)cc1", "inhibition": "-0.564%"},
      {"smiles": "CCCCc1ccc(-c2noc(CCC(=O)NC(C)(C)C)n2)cc1", "inhibition": "93%"},
      {"smiles": "CCOc1ccc(-c2noc(CCC(=O)NC)n2)cc1", "inhibition": "-24%"},
      {"smiles": "CCc1ccc(-c2noc(CCC(=O)NC)n2)cc1", "inhibition": "-34.1%"},
      {"smiles": "CN(C)C(=O)CCc1nc(-c2ccc(C(C)(C)C)cc2)no1", "inhibition": "-8.56% and -52.1%"},
      {"smiles": "CC(C)(C)c1ccc(-c2noc(CCC(=O)NC3CC3)n2)cc1", "inhibition": "-29.7%"},
      {"smiles": "COC(=O)CCc1nc(-c2ccc(C(C)(C)C)cc2)no1", "inhibition": "93.8%"},
      {"smiles": "CCNC(=O)CCc1nc(-c2cccc(C)c2)no1", "inhibition": "-31.6%"},
      {"smiles": "CNC(=O)CCc1nc(-c2ccc(F)cc2)no1", "inhibition": "-36.7%"},
      {"smiles": "CC(C)(C)c1ccc(-c2noc(CCC(=O)NC3CCCC3)n2)cc1", "inhibition": "81.4%"},
      {"smiles": "CCC(C)NC(=O)CCc1nc(-c2ccc(C(C)(C)C)cc2)no1", "note": "(stereo not given)", "inhibition": "-28.9%"},
      {"smiles": "CC(C)(C)c1ccc(-c2noc(CCC(N)=O)n2)cc1", "inhibition": "31.2% and -6.5%"},
      {"smiles": "CC(C)(C)c1ccc(-c2noc(CCC(=O)O)n2)cc1", "inhibition": "94.9%"},
      {"smiles": "CCN(CC)C(=O)CCc1nc(-c2ccc(C(C)(C)C)cc2)no1", "inhibition": "27.4% and 77.3%"}
    ]}
  ]
}
